Measurements from ChEMBL document CHEMBL4190374, “Structure-Function Evaluation of Imidazopyridine Derivatives Selective for δ-Subunit-Containing γ-Aminobutyric Acid Type A (GABAA) Receptors” (J Med Chem, 2018).
Active and inactive are the calls of the source. No cut-off for these calls is given here.

Key:
[1] = target: T1, Gamma-aminobutyric acid receptor subunit alpha-6/beta-3 (Rattus norvegicus) (UniProt P30191+P63079); experiment: (§1) Displacement of [3H]EBOB from rat GABA-A receptor alpha6beta3 expressed in HEK293 cell membranes after 90 mins in presence of GABA by liquid scintillation counting analysis
[2] = target: T2, Gamma-aminobutyric acid receptor subunit alpha-6/beta-3 (Rattus norvegicus, UniProt P30191+P63079); experiment: as §1
T2 sequence (P30191 whole entry): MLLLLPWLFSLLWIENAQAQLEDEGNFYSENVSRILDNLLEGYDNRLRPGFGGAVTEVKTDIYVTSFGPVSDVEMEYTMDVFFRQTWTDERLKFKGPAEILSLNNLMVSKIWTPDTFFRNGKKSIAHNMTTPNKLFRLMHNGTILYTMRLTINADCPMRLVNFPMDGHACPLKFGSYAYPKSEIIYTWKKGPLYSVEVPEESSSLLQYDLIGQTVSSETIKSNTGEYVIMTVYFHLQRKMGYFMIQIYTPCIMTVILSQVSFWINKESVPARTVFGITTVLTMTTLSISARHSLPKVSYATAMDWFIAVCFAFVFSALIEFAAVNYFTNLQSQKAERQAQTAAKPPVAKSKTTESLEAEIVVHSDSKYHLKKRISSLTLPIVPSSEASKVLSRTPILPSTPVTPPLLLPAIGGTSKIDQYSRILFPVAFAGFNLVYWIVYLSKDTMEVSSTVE
T2 sequence (P63079 whole entry): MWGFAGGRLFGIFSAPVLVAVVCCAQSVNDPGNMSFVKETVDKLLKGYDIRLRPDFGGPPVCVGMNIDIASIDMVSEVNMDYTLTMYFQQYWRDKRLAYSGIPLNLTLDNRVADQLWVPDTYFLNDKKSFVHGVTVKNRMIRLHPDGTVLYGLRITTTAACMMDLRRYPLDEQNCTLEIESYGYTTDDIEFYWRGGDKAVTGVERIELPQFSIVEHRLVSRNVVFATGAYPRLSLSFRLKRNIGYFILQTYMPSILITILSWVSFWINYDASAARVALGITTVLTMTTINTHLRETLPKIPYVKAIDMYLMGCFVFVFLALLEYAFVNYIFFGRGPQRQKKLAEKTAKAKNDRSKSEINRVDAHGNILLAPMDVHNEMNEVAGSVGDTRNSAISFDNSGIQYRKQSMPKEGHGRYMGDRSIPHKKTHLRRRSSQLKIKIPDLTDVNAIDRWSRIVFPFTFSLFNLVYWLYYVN

[3] = target: T3, Gamma-aminobutyric acid receptor subunit alpha-6/beta-3/delta (Rattus norvegicus, UniProt P18506+P30191+P63079); experiment: (§2) Displacement of [3H]EBOB from rat GABA-A receptor alpha6beta3delta expressed in HEK293 cell membranes after 90 mins in presence of GABA by liquid scintillation counting analysis
T3 sequence (P18506 whole entry): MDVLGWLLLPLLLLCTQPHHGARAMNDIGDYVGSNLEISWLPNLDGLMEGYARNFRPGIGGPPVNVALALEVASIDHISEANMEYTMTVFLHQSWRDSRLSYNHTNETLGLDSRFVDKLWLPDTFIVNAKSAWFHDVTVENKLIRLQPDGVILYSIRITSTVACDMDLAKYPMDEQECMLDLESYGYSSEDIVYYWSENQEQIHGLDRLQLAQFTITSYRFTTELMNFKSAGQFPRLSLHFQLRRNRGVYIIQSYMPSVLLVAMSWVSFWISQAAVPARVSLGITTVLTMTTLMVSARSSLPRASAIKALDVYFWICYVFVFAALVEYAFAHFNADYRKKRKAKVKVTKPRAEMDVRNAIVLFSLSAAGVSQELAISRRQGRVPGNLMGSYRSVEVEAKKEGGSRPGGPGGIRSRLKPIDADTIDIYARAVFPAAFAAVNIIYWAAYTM
T3 sequence (P30191 whole entry): as the sequence (P30191 whole entry) above
T3 sequence (P63079 whole entry): as the sequence (P63079 whole entry) above

[4] = target: T4, Gamma-aminobutyric acid receptor subunit alpha-6/beta-3/delta (Rattus norvegicus) (UniProt P18506+P30191+P63079); experiment: as §2
[5] = target: T5, Gamma-aminobutyric acid receptor subunit alpha-4/beta-3/delta (Rattus norvegicus) (UniProt P18506+P28471+P63079); experiment: Displacement of [3H]EBOB from rat GABA-A receptor alpha4beta3delta expressed in HEK293 cell membranes at 20 uM after 90 mins by liquid scintillation counting analysis relative to control
[6] = target: T6, Gamma-aminobutyric acid receptor subunit alpha-4/beta-3 (Rattus norvegicus) (UniProt P28471+P63079); experiment: Displacement of [3H]EBOB from rat GABA-A receptor alpha4beta3 expressed in HEK293 cell membranes at 20 uM after 90 mins by liquid scintillation counting analysis relative to control
[7] = target: T3, Gamma-aminobutyric acid receptor subunit alpha-6/beta-3/delta; experiment: Displacement of [3H]EBOB from rat GABA-A receptor alpha6beta3delta expressed in HEK293 cell membranes after 90 mins by liquid scintillation counting analysis
Method in brief: (§3)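 Crude membranes from HEK 293 cells transiently Ca-phosphate-transfected with rat subunit cDNAs, harvested at 48 h. Membranes (150-200 µg protein) incubated with 3 nM [3H]EBOB in 50 mM Tris/citrate pH 7.3 plus 0.2 M NaCl. Compound up to 10 µM, final DMSO 0.1%, no GABA, 90 min at 21 °C. Bound radioligand collected by GF/C filtration and counted by scintillation.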

[8] = target: GABA A receptor alpha-6/beta-2/gamma-2 (Rattus norvegicus) (UniProt P18508+P30191+P63138); experiment: Displacement of [3H]EBOB from rat GABA-A receptor alpha6beta2gamma2 expressed in HEK293 cell membranes at 10 uM after 90 mins by liquid scintillation counting analysis relative to control; method in brief: as §3
[9] = target: Gamma-aminobutyric acid receptor subunit alpha-6/beta-2/delta (Rattus norvegicus) (UniProt P18506+P30191+P63138); experiment: Displacement of [3H]EBOB from rat GABA-A receptor alpha6beta2delta expressed in HEK293 cell membranes up to 10 uM after 90 mins by liquid scintillation counting analysis relative to control; method in brief: as §3
[10] = target: T7, Gamma-aminobutyric acid receptor subunit alpha-1/beta-3/gamma-2 (Rattus norvegicus) (UniProt P18508+P62813+P63079); experiment: Displacement of [3H]EBOB from rat GABA-A receptor alpha1beta3gamma2 expressed in HEK293 cell membranes at 20 uM after 90 mins by liquid scintillation counting analysis relative to control
[11] = target: Gamma-aminobutyric acid receptor subunit alpha-6/beta-2 (Rattus norvegicus) (UniProt P30191+P63138); experiment: Displacement of [3H]EBOB from rat GABA-A receptor alpha6beta2 expressed in HEK293 cell membranes at 10 uM after 90 mins by liquid scintillation counting analysis relative to control; method in brief: as §3
[12] = target: T8, Gamma-aminobutyric acid receptor subunit alpha-6/beta-3/gamma-2 (Rattus norvegicus) (UniProt P18508+P30191+P63079); experiment: Displacement of [3H]EBOB from rat GABA-A receptor alpha6beta3gamma2 expressed in HEK293 cell membranes up to 10 uM after 90 mins by liquid scintillation counting analysis relative to control; method in brief: as §3
[13] = target: Gamma-aminobutyric acid receptor subunit alpha-6/beta-2/delta (Rattus norvegicus, UniProt P18506+P30191+P63138); experiment: Displacement of [3H]EBOB from rat GABA-A receptor alpha6beta2delta expressed in HEK293 cell membranes after 90 mins by liquid scintillation counting analysis; method in brief: as §3
Chain of Gamma-aminobutyric acid receptor subunit alpha-6/beta-2/delta (P18506 whole entry): as the sequence (P18506 whole entry) above
Chain of Gamma-aminobutyric acid receptor subunit alpha-6/beta-2/delta (P30191 whole entry): as the sequence (P30191 whole entry) above
Chain of Gamma-aminobutyric acid receptor subunit alpha-6/beta-2/delta (P63138 whole entry): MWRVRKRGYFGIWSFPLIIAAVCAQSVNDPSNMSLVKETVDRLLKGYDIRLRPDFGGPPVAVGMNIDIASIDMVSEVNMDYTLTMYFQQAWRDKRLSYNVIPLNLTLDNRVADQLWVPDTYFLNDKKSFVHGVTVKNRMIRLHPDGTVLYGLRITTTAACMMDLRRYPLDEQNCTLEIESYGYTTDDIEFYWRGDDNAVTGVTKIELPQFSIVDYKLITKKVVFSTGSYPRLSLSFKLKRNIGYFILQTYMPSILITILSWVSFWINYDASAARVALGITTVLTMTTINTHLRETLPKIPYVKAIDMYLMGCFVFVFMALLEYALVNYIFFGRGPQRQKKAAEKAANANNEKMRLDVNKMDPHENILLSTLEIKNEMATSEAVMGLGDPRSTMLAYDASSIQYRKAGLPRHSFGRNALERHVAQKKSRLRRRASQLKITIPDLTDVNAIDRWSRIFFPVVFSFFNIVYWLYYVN

[14] = target: T9, Gamma-aminobutyric acid receptor subunit alpha-6/beta-3/gamma-2 (Rattus norvegicus, UniProt P18508+P30191+P63079); experiment: (§4) Displacement of [3H]EBOB from rat GABA-A receptor alpha6beta3gamma2 expressed in HEK293 cell membranes after 90 mins in presence of GABA by liquid scintillation counting analysis
T9 sequence (P18508 whole entry): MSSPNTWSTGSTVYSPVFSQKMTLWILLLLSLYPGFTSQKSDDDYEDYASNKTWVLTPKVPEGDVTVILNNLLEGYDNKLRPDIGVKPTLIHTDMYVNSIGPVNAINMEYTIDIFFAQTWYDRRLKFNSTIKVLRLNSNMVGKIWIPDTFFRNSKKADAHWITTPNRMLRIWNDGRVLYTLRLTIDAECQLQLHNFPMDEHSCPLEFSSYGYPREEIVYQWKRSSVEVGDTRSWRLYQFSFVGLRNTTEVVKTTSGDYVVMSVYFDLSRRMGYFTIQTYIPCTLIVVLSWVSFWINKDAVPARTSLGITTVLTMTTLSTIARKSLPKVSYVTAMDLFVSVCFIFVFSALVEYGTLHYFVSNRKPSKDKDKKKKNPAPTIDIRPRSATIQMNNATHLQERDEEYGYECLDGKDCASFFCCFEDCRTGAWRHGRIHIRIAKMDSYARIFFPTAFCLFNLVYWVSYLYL
T9 sequence (P30191 whole entry): as the sequence (P30191 whole entry) above
T9 sequence (P63079 whole entry): as the sequence (P63079 whole entry) above

[15] = target: T8, Gamma-aminobutyric acid receptor subunit alpha-6/beta-3/gamma-2 (Rattus norvegicus); experiment: as §4
[16] = target: T10, Gamma-aminobutyric acid receptor subunit alpha-1/beta-3/delta (Rattus norvegicus) (UniProt P18506+P62813+P63079); experiment: Displacement of [3H]EBOB from rat GABA-A receptor alpha1beta3delta expressed in HEK293 cell membranes at 20 uM after 90 mins by liquid scintillation counting analysis relative to control
[17] = target: T11, Gamma-aminobutyric acid receptor subunit alpha-4/beta-3/gamma-2 (Rattus norvegicus) (UniProt P18508+P28471+P63079); experiment: Displacement of [3H]EBOB from rat GABA-A receptor alpha4beta3gamma2 expressed in HEK293 cell membranes at 20 uM after 90 mins by liquid scintillation counting analysis relative to control
[18] = target: T1, Gamma-aminobutyric acid receptor subunit alpha-6/beta-3 (Rattus norvegicus); experiment: Displacement of [3H]EBOB from rat GABA-A receptor alpha6beta3 expressed in HEK293 cell membranes at 20 uM after 90 mins by liquid scintillation counting analysis relative to control
[19] = target: T7, Gamma-aminobutyric acid receptor subunit alpha-1/beta-3/gamma-2 (Rattus norvegicus); experiment: Modulation of rat eGFP-fused GABA-A receptor alpha1beta3gamma2 expressed in HEK293 cells at <= 1 uM in presence of GABA by patch-clamp assay relative to control; type: cell-based
[20] = target: T5, Gamma-aminobutyric acid receptor subunit alpha-4/beta-3/delta (Rattus norvegicus); experiment: Modulation of rat […] GABA-A receptor alpha4beta3delta expressed in HEK293 cells up to 10 uM in presence of GABA by patch-clamp assay relative to control; type: cell-based
Method in brief: (§5)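 Rat GABA-A subunits were transiently co-transfected with eGFP into HEK293 cells on coverslips. Fluorescent cells were recorded by whole-cell patch clamp 48 h later; bath pH 7.4, KCl/KOH pipette pH 7.2. Compound was applied at increasing concentrations up to 10 µM with the receptor-specific GABA EC20. Peak currents were fitted logistically for EC50, Hill and % modulation, as mean ± S.E.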

[21] = target: T8, Gamma-aminobutyric acid receptor subunit alpha-6/beta-3/gamma-2 (Rattus norvegicus); experiment: Modulation of rat eGFP-fused GABA-A receptor alpha6beta3gamma2 expressed in HEK293 cells at <= 1 uM in presence of GABA by patch-clamp assay relative to control; type: cell-based
[22] = target: Gamma-aminobutyric acid receptor subunit alpha-1/beta-3 (Rattus norvegicus) (UniProt P62813+P63079); experiment: Modulation of rat […] GABA-A receptor alpha1beta3 expressed in HEK293 cells at <= 10 uM in presence of GABA by patch-clamp assay relative to control; type: cell-based
Method in brief: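 Whole-cell patch clamp on eGFP-co-transfected HEK 293 cells expressing rat subunits, recorded 48 h post-transfection. KCl/KOH-based pipette solution, pH 7.2. Rising compound concentrations up to 10 µM co-applied with the receptor-specific GABA EC20. Peak currents fitted to a logistic function giving EC50, Hill coefficient and % modulation, mean ± S.E. of n experiments.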

[23] = target: T10, Gamma-aminobutyric acid receptor subunit alpha-1/beta-3/delta (Rattus norvegicus); experiment: Modulation of rat […] GABA-A receptor alpha1beta3delta expressed in HEK293 cells up to 10 uM in presence of GABA by patch-clamp assay relative to control; type: cell-based; method in brief: as §5
[24] = target: T11, Gamma-aminobutyric acid receptor subunit alpha-4/beta-3/gamma-2 (Rattus norvegicus); experiment: Modulation of rat eGFP-fused GABA-A receptor alpha4beta3gamma2 expressed in HEK293 cells at <=1 uM in presence of GABA by patch-clamp assay relative to control; type: cell-based
[25] = target: T6, Gamma-aminobutyric acid receptor subunit alpha-4/beta-3 (Rattus norvegicus); experiment: Modulation of rat eGFP-fused GABA-A receptor alpha4beta3 expressed in HEK293 cells at <= 1 uM in presence of GABA by patch-clamp assay relative to control; type: cell-based
[26] = target: Gamma-aminobutyric acid receptor subunit alpha-1/beta-3/delta (Rattus norvegicus, UniProt P18506+P62813+P63079); experiment: Modulation of rat […] GABA-A receptor alpha1beta3delta expressed in HEK293 cells in presence of GABA by patch-clamp assay; type: cell-based; method in brief: as §5
Chain of Gamma-aminobutyric acid receptor subunit alpha-1/beta-3/delta (P18506 whole entry): as the sequence (P18506 whole entry) above
Chain of Gamma-aminobutyric acid receptor subunit alpha-1/beta-3/delta (P62813 whole entry): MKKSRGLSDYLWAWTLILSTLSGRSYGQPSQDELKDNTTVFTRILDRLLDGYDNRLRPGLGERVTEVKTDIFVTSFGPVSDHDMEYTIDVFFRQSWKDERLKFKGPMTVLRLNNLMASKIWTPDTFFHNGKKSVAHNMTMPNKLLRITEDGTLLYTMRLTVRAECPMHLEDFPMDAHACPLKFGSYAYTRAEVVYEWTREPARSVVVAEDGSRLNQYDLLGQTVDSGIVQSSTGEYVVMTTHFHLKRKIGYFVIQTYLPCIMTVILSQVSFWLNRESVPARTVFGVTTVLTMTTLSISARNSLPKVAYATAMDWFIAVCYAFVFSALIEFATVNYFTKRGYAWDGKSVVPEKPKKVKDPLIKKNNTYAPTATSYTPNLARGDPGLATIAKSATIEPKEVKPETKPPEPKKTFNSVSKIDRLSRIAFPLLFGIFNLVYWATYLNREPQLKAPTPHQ
Chain of Gamma-aminobutyric acid receptor subunit alpha-1/beta-3/delta (P63079 whole entry): as the sequence (P63079 whole entry) above

[27] = target: T1, Gamma-aminobutyric acid receptor subunit alpha-6/beta-3 (Rattus norvegicus); experiment: Modulation of rat […] GABA-A receptor alpha6beta3 expressed in HEK293 cells up to 10 uM in presence of GABA by patch-clamp assay relative to control; type: cell-based; method in brief: as §5
[28] = target: T4, Gamma-aminobutyric acid receptor subunit alpha-6/beta-3/delta (Rattus norvegicus); experiment: Displacement of [3H]EBOB from rat GABA-A receptor alpha6beta3delta expressed in HEK293 cell membranes at 10 uM after 90 mins by liquid scintillation counting analysis relative to control; method in brief: as §3
[29] = target: Gamma-aminobutyric acid receptor subunit alpha-4/beta-3/delta (Rattus norvegicus, UniProt P18506+P28471+P63079); experiment: Modulation of rat […] GABA-A receptor alpha4beta3delta expressed in HEK293 cells in presence of GABA by patch-clamp assay; type: cell-based; method in brief: as §5
Chain of Gamma-aminobutyric acid receptor subunit alpha-4/beta-3/delta (P18506 whole entry): as the sequence (P18506 whole entry) above
Chain of Gamma-aminobutyric acid receptor subunit alpha-4/beta-3/delta (P28471 whole entry): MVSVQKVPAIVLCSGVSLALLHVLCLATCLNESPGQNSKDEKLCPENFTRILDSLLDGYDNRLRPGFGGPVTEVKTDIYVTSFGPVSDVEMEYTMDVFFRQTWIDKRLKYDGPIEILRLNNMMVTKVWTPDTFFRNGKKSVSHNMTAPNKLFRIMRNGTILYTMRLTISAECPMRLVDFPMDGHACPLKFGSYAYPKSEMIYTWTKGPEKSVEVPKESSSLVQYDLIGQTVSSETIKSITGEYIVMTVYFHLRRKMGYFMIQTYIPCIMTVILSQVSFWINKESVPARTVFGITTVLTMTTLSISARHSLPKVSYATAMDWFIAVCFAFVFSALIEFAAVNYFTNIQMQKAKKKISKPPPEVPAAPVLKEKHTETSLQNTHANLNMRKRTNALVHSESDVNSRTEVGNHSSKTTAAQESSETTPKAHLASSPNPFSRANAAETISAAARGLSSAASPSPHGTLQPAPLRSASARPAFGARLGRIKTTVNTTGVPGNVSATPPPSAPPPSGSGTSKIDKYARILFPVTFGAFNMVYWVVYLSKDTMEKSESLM
Chain of Gamma-aminobutyric acid receptor subunit alpha-4/beta-3/delta (P63079 whole entry): as the sequence (P63079 whole entry) above

[30] = target: T4, Gamma-aminobutyric acid receptor subunit alpha-6/beta-3/delta (Rattus norvegicus); experiment: Displacement of [3H]EBOB from rat GABA-A receptor alpha6beta3delta expressed in HEK293 cell membranes up to 10 uM after 90 mins by liquid scintillation counting analysis relative to control; method in brief: as §3
[31] = target: T1, Gamma-aminobutyric acid receptor subunit alpha-6/beta-3 (Rattus norvegicus); experiment: Displacement of [3H]EBOB from rat GABA-A receptor alpha6beta3 expressed in HEK293 cell membranes up to 10 uM after 90 mins by liquid scintillation counting analysis relative to control; method in brief: as §3
[32] = target: T2, Gamma-aminobutyric acid receptor subunit alpha-6/beta-3; experiment: Displacement of [3H]EBOB from rat GABA-A receptor alpha6beta3 expressed in HEK293 cell membranes after 90 mins by liquid scintillation counting analysis; method in brief: as §3
[33] = target: T9, Gamma-aminobutyric acid receptor subunit alpha-6/beta-3/gamma-2; experiment: Displacement of [3H]EBOB from rat GABA-A receptor alpha6beta3gamma2 expressed in HEK293 cell membranes after 90 mins by liquid scintillation counting analysis; method in brief: as §3

`CCCCOc1ccc(C(=O)Nc2c(-c3cccs3)nc3ccc(Br)cn23)cc1` was tested, and the Imax [1] was 26%, the IC50 [2] was 4070 nM and the IC50 [3] was 870 nM. For the same molecule, the Imax [4] was 51%, the inhibition [5] was “inactive” and the inhibition [6] was “inactive”. For the same molecule, the IC50 [7] was 2180 nM, the Imax [8] was 13% and the Imax [9] was 54%. For the same molecule, the inhibition [10] was “inactive”, the inhibition [11] was “inactive” and the Imax [12] was 10%. The IC50 [13] was 2430 nM, the IC50 [14] was 4340 nM and the Imax [15] was 40%. For the same molecule, the inhibition [16] was “inactive”, the inhibition [17] was “inactive” and the inhibition [18] was “inactive”.

For `O=C(Nc1c(-c2cccs2)nc2ccccn12)c1ccc(Cl)cc1`, the Activity [19] was “inactive”, the Activity [20] was 231% and the Activity [21] was “inactive”. The Activity [22] was “inactive”, the Activity [23] was 213% and the Activity [24] was “inactive”. The Activity [25] was “inactive”, the EC50 [26] was 860 nM and the Activity [27] was 588%. The Imax [28] was 20% and the EC50 [29] was 970 nM.

`O=C(Nc1c(-c2cccs2)nc2c(Br)cc(Br)cn12)c1ccc(OCCCF)cc1` was tested, and the IC50 [7] was 1000 nM, the Imax [30] was 38% and the inhibition [31] was “inactive”. For the same molecule, the inhibition [12] was “inactive”.

With `CCCCOc1ccc(C(=O)Nc2c(-c3cccs3)nc3c(Br)cc(Br)cn23)cc1` the IC50 [7] was 860 nM, the IC50 [32] was 2500 nM and the Imax [30] was 71%. For the same molecule, the IC50 [33] was 5510 nM, the Imax [31] was 46% and the Imax [12] was 24%.
